pIC50: −log10 of the molar value. Values after ≈ are worked out from the molar mass of the structure shown. One block for each molecule: values may come before it.
How the values were obtained:
[1] = Cytotoxicity against mouse J774 cells after 48 hrs by MTT assay; type: cell-based; conditions: read-out: ID50
How it was run: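 J-774 macrophages were seeded at 1 × 10⁵ cells/well in RPMI 1640 with 20% heat-inactivated FCS and left to attach for 48 h at 37 °C in 5% CO₂. Cells were then exposed to compounds for 48 h. MTT was added at 0.4 mg/mL final, formazan was dissolved in DMSO, and A595 was read. ID50 is the concentration cutting control absorbance by 50%, averaged over three experiments.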

Trypanosoma cruzi [2] = assay: Antitrypanosomal activity against Trypanosoma cruzi Tulahuen 2; type: functional; conditions: read-out: ID50 (the source's name)
How it was run: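 Epimastigotes were grown at 28 °C in BHI-tryptose with 5% FBS. Stationary-phase parasites are inoculated at 8 × 10⁶ cells/mL into medium containing increasing drug concentrations from DMSO stock (final DMSO ≤0.4%; vehicle control). Growth is followed by A600. ID50 is the concentration that halves the day-5 absorbance ratio relative to control.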

[3] = Selectivity index, ratio of ID50 for mouse J774 cells to ID50 for Trypanosoma cruzi Tulahuen 2; type: toxicity, cell-based; conditions: J774 cells versus Trypanosoma cruzi Tulahuen 2
How it was run: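 Selectivity index is the ID50 in J-774 macrophages (48 h MTT) divided by the ID50 against Tulahuen 2 epimastigotes (day-5 A600 growth).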

Nannizzia gypsea = assay: Antifungal activity against Microsporum gypseum C 115 after 48 hrs; type: functional; conditions: C 115, 48 h
How it was run: (§1)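 Dermatophytes were tested by CLSI M38-A microdilution in MOPS-buffered RPMI 1640 at pH 7.0. Inoculum is 10³ CFU/mL, with two-fold serial compound dilutions and final DMSO ≤1%. Trays are kept at 28–30 °C in a moist, dark chamber. MIC is the lowest concentration with total growth inhibition, read visually when control growth allows.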

Candida albicans = assay: Antifungal activity against Candida albicans ATCC 10231 after 48 hrs; type: functional; conditions: ATCC 10231, 48 h
How it was run: (§2)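 CLSI M27-A2 broth microdilution in RPMI 1640 buffered to pH 7.0 with MOPS. Inoculum is 10³ CFU/mL from Sabouraud-grown yeasts. Compound is two-fold serially diluted, final DMSO ≤1%. Incubated at 35 °C in a moist, dark chamber and read visually at 48 h. MIC is the lowest concentration giving total growth inhibition.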

Cryptococcus neoformans = assay: Antifungal activity against Cryptococcus neoformans ATCC 32264 after 48 hrs; type: functional; conditions: Cryptococcus neoformans, ATCC 32264, 48 h; for MIC: read-out: MIC; how it was run: as §2
Aspergillus fumigatus = assay: Antifungal activity against Aspergillus fumigatus ATCC 26934 after 48 hrs; type: functional; conditions: ATCC 26934, 48 h
How it was run: (§3)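 Aspergillus spp. were tested by CLSI M38-A broth microdilution in RPMI 1640 with MOPS at pH 7.0. Spore inoculum is 10³ CFU/mL, with two-fold compound dilutions and final DMSO ≤1%. Incubated at 35 °C in a moist, dark chamber. MIC is read visually as total growth inhibition, at a time set by growth of the control fungus.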

Trichophyton rubrum = assay: Antifungal activity against Trichophyton rubrum C 113 after 48 hrs; type: functional; conditions: C 113, 48 h; how it was run: as §1
Aspergillus flavus = assay: Antifungal activity against Aspergillus flavus ATCC 9170 after 48 hrs; type: functional; conditions: ATCC 9170, 48 h; how it was run: as §3
[4] = test system: Trichophyton mentagrophytes; assay: Antifungal activity against Trichophyton mentagrophytes ATCC 9972 after 48 hrs; type: functional; conditions: ATCC 9972, 48 h; how it was run: as §1
Aspergillus niger = assay: Antifungal activity against Aspergillus niger ATCC 9029 after 48 hrs; type: functional; conditions: ATCC 9029, 48 h; how it was run: as §3
Candida tropicalis = assay: Antifungal activity against Candida tropicalis C 131 2000 after 48 hrs; type: functional; conditions: Candida tropicalis, C 131 2000, 48 h; read-out: MIC; how it was run: as §2
Saccharomyces cerevisiae = assay: Antifungal activity against Saccharomyces cerevisiae ATCC 9763 after 48 hrs; type: functional; conditions: ATCC 9763, 48 h; how it was run: as §2
Trypanosoma cruzi [5] = assay: Antitrypanosomal activity against Trypanosoma cruzi Tulahuen 2 at 25 uM; type: functional
How it was run: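 Tulahuen 2 epimastigotes (8 × 10⁶ cells/mL, 28 °C, BHI-tryptose with 5% FBS) were exposed to a single drug concentration, with final DMSO ≤0.4% and a vehicle control. Percent growth inhibition = {1 − [(Ap − A0p)/(Ac − A0c)]} × 100, using A600 of drug and control cultures at day 0 and day 5.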

pIC50 (Trypanosoma cruzi [2]): 5.35
Compound: O=[N+]([O-])c1ccc2c(c1)c(OCc1ccccc1)nn2CCOCCNCCC/C=C/c1ccccc1
CC50 at 48 h [1]: < 100 µM
selectivity ratio [3]: < 22.2

Compound: C[C@@H]1[C@H](O)[C@@H](C)/C=C/C=C/C=C/C=C/C=C/C=C/C=C/[C@H](O[C@@H]2O[C@H](C)[C@@H](O)[C@H](N)[C@@H]2O)C[C@@H]2O[C@](O)(C[C@@H](O)C[C@@H](O)[C@H](O)CC[C@@H](O)C[C@@H](O)CC(=O)O[C@H]1C)C[C@H](O)[C@H]2C(=O)O [AMPHOTERICIN B]
MIC (Nannizzia gypsea): 0.125 µg/mL (≈ 0.135 µM)
MIC (Candida albicans): 0.78 µg/mL (≈ 0.844 µM)
MIC (Cryptococcus neoformans): 0.25 µg/mL (≈ 0.271 µM)
MIC (Aspergillus fumigatus): 0.5 µg/mL (≈ 0.541 µM)
MIC (Trichophyton rubrum): 0.075 µg/mL (≈ 0.0812 µM)
MIC (Aspergillus flavus): 0.5 µg/mL (≈ 0.541 µM)
MIC [4]: 0.075 µg/mL (≈ 0.0812 µM)
MIC (Aspergillus niger): 0.5 µg/mL (≈ 0.541 µM)
MIC (Candida tropicalis): 1.56 µg/mL (≈ 1.69 µM)
MIC (Saccharomyces cerevisiae): 0.5 µg/mL (≈ 0.541 µM)

Compound: O=[N+]([O-])c1ccc2c(c1)c(OCc1ccccc1)nn2CCOCCN(CCC/C=C/c1ccccc1)CCOCCn1nc(OCc2ccccc2)c2cc([N+](=O)[O-])ccc21
inhibition at 25 µM (Trypanosoma cruzi [5]): 0%

Compound: [O-][n+]1onc2ccc(CN3CCN(C/C=C/c4ccccc4)CC3)cc21
inhibition at 25 µM (Trypanosoma cruzi [5]): 14%

pIC50 (Trypanosoma cruzi [2]): 5.12
Compound: C=CCNC(=S)N/N=C/c1ccc2c(c1)[n+]([O-])c(C(=O)OCC)c(-c1ccccc1)[n+]2[O-]
CC50 at 48 h [1]: > 400 µM
selectivity ratio [3]: > 33.3

pIC50 (Trypanosoma cruzi [2]): 4.60
Compound: CC1(C)[N+]([O-])=c2ccc(CN3CCN(C/C=C/c4ccccc4)CC3)cc2=[N+]1[O-]
CC50 at 48 h [1]: 109 µM
selectivity ratio [3]: 4.4

pIC50 (Trypanosoma cruzi [2]): 4.64
Compound: CN(C/C=C/c1ccccc1)Cc1ccc2c(c1)=[N+]([O-])C(C)(C)[N+]=2[O-]
CC50 at 48 h [1]: > 400 µM
selectivity ratio [3]: > 17.6

pIC50 (Trypanosoma cruzi [2]): 5.14
MIC (Nannizzia gypsea): 250 µg/mL (≈ 783 µM)
MIC (Candida albicans): > 250 µg/mL
MIC (Cryptococcus neoformans): > 250 µg/mL
MIC (Aspergillus fumigatus): > 250 µg/mL
MIC (Trichophyton rubrum): 250 µg/mL (≈ 783 µM)
MIC (Aspergillus flavus): > 250 µg/mL
MIC [4]: 250 µg/mL (≈ 783 µM)
MIC (Aspergillus niger): > 250 µg/mL
MIC (Candida tropicalis): > 250 µg/mL
MIC (Saccharomyces cerevisiae): > 250 µg/mL
Compound: C=CCNC(=S)N/N=C/c1ccc2c(c1)=[N+]([O-])C(C)(C)[N+]=2[O-]
CC50 at 48 h [1]: 104 µM
MFC (Nannizzia gypsea): 250 µg/mL (≈ 783 µM)
MFC (Trichophyton rubrum): 250 µg/mL (≈ 783 µM)
selectivity ratio [3]: 14.4
MFC [4]: 250 µg/mL (≈ 783 µM)

MIC (Nannizzia gypsea): 250 µg/mL (≈ 573 µM)
MIC (Candida albicans): > 250 µg/mL
MIC (Cryptococcus neoformans): 250 µg/mL (≈ 573 µM)
MIC (Aspergillus fumigatus): > 250 µg/mL
MIC (Trichophyton rubrum): 250 µg/mL (≈ 573 µM)
MIC (Aspergillus flavus): > 250 µg/mL
MIC [4]: 250 µg/mL (≈ 573 µM)
MIC (Aspergillus niger): > 250 µg/mL
MIC (Candida tropicalis): > 250 µg/mL
MIC (Saccharomyces cerevisiae): > 250 µg/mL
Compound: C=CCNC(=S)N/N=C/c1ccc2c(c1)[n+]([O-])c(C(=O)Nc1ccccc1)c(C)[n+]2[O-]
MFC (Nannizzia gypsea): 250 µg/mL (≈ 573 µM)
MFC (Cryptococcus neoformans): > 250 µg/mL
MFC (Trichophyton rubrum): 250 µg/mL (≈ 573 µM)
inhibition at 25 µM (Trypanosoma cruzi [5]): 0%
MFC [4]: 250 µg/mL (≈ 573 µM)

pIC50 (Trypanosoma cruzi [2]): 5.11
Compound: CN(C/C=C/c1ccccc1)CCCCCn1nc(OCc2ccccc2)c2cc([N+](=O)[O-])ccc21
CC50 at 48 h [1]: < 100 µM
selectivity ratio [3]: < 12.8

Compound: N#Cc1c2ccccc2[n+]([O-])n1CC/C=C\c1ccc(Cl)cc1
inhibition at 25 µM (Trypanosoma cruzi [5]): 20%

Compound: CN(C/C=C/c1ccccc1)Cc1ccc2c(c1)[n+]([O-])c(C#N)c(N)[n+]2[O-]
inhibition at 25 µM (Trypanosoma cruzi [5]): 0%

Compound: CC(=O)N1CCN(c2ccc(OCC3COC(Cn4ccnc4)(c4ccc(Cl)cc4Cl)O3)cc2)CC1 (stereo not given) [KETOCONAZOLE]
CC50 at 48 h [1]: 339 µM
MIC (Nannizzia gypsea): 0.05 µg/mL (≈ 0.0941 µM)
MIC (Candida albicans): 0.5 µg/mL (≈ 0.941 µM)
MIC (Cryptococcus neoformans): 0.25 µg/mL (≈ 0.47 µM)
MIC (Aspergillus fumigatus): 0.125 µg/mL (≈ 0.235 µM)
MIC (Trichophyton rubrum): 0.025 µg/mL (≈ 0.047 µM)
selectivity ratio [3]: 19.9
MIC (Aspergillus flavus): 0.5 µg/mL (≈ 0.941 µM)
MIC [4]: 0.025 µg/mL (≈ 0.047 µM)
MIC (Aspergillus niger): 0.25 µg/mL (≈ 0.47 µM)
MIC (Candida tropicalis): 0.5 µg/mL (≈ 0.941 µM)
MIC (Saccharomyces cerevisiae): 0.5 µg/mL (≈ 0.941 µM)

pIC50 (Trypanosoma cruzi [2]): 4.64
Compound: COc1nn(CCOCCN(C)C/C=C/c2ccccc2)c2ccc([N+](=O)[O-])cc12
CC50 at 48 h [1]: < 100 µM
selectivity ratio [3]: < 4.3

Source: ChEMBL document CHEMBL1165856, “Naftifine-analogues as anti-Trypanosoma cruzi agents” (Eur J Med Chem, 2010)
